Active and inactive are the calls of the source. No cut-off for these calls is given here.
Columns and labels:
[1] = target: GABA-A receptor; anion channel; experiment: Dissociation constant (Kd) determined in Scatchard analysis of 35[S]-TBPS binding.; format: protein-complex assay, Rattus norvegicus
Method in brief: (§1)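 Scatchard analysis of [35S]-TBPS binding to rat brain membranes, with compounds dissolved in DMSO at a final assay concentration of 0.25%. Run in triplicate with triplicate determinations per point. Kd and Bmax were taken from linear regression of Scatchard-transformed data. TBPS alone vs TBPS plus test compound was compared by Student's t test.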

[2] = target: GABA-A receptor; anion channel; experiment: Inhibition of GABA-A receptor by displacement of 35[S]-TBPS; format: protein-complex assay, Rattus norvegicus
Method in brief: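 [35S]-TBPS displacement on rat brain membranes, with compounds dissolved in DMSO at a final assay concentration of 0.25%. IC50 was obtained by logistic analysis.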

[3] = target: T1, GABA-A receptor; anion channel (Rattus norvegicus) (UniProt O09028+P15431+P18506+P18508+P19969+P20236+P23574+P23576+P28471+P28473+P30191+P62813+P63079+P63138+Q91ZM7+Q9ES14); experiment: Maximal binding constant (Bmax) determined in Scatchard analysis of 35[S]-TBPS binding.; format: protein-complex assay; method in brief: as §1
[4] = target: T1, GABA-A receptor; anion channel (Rattus norvegicus); experiment: Percent response without GABA relative to current produced by 1 uM GABA alone in rat hippocampal cells (gated current); format: functional, cell-based; settings: Hippocampus
Method in brief: (§2)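 Whole-cell patch clamp on rat hippocampal cells. Current gated by 10 μM compound without GABA is expressed as percent of the current evoked by 1 μM GABA on the same cell.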

[5] = target: T1, GABA-A receptor; anion channel (Rattus norvegicus); experiment: (§3) Percent response with 1 uM GABA relative to current produced by 1 uM GABA alone in rat hippocampal cells; format: functional, cell-based; settings: Hippocampus
Method in brief: (§4)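 Whole-cell patch clamp on rat hippocampal cells. Current with 1 μM GABA plus 1 μM compound is expressed as percent of the current from 1 μM GABA alone.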

[6] = target: Gamma-aminobutyric acid receptor subunit gamma-1 (Rattus norvegicus) (UniProt P23574); experiment: Percent response without GABA relative to current produced by 1 uM GABA alone in rat hippocampal cells (No response); format: functional, cell-based; settings: Hippocampus; method in brief: as §2
[7] = target: Gamma-aminobutyric acid receptor subunit gamma-1 (Rattus norvegicus) (UniProt P23574); experiment: as §3; format: functional, cell-based; settings: Hippocampus; method in brief: as §4

Chain of Gamma-aminobutyric acid receptor subunit gamma-1 (Rattus norvegicus) (P23574 whole entry): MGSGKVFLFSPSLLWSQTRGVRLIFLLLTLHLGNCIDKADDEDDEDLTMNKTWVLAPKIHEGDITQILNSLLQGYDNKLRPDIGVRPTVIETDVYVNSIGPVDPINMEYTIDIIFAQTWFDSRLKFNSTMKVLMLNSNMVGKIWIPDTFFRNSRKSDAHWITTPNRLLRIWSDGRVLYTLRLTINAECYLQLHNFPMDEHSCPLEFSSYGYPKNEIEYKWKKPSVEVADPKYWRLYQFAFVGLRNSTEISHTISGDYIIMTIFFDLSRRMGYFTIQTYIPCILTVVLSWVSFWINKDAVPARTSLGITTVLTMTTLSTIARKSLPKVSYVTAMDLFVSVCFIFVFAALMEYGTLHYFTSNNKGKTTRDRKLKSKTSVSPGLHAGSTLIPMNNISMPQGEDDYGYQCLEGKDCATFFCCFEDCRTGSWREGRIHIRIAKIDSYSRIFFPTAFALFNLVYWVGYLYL

SMILES	Kd [1] [µM]	IC50 [2] [µM]	Bmax (pM (mg of protein)-1) [3]	Activity [4]	Response [5] [%]	Activity [6]	Response [7] [%]
CC(=O)C1CC[C@H]2[C@@H]3CC[C@H]4C[C@H](O)CC[C@]4(C)[C@H]3CC[C@]12C (some centres not stated)	< 0.08	0.18	1.22	30	195		
CC(=O)C[C@@]1(C)CCC2C(CC[C@H]3C[C@H](O)CC[C@]23C)C1 (some centres not stated)		3.98	1.15	1	113		
C[C@]1(CC#N)CCC2C(CC[C@H]3C[C@H](O)CC[C@]23C)C1 (some centres not stated)		3.27		8	106		
C[C@]12CCC3C[C@H](CCO)CCC3C1CCC2=O (some centres not stated)		44.1			127		
CC(=O)[C@H]1CCC2C3CC[C@@H](CCO)CC3CC[C@@]21C (some centres not stated)		5.82	1.04		489		
C[C@]12CCC3C[C@H](CCO)CCC3C1CC[C@@H]2C#N (some centres not stated)		4.5				inactive	346
CC(=O)[C@@]1(C)CCC2C(CC[C@H]3C[C@H](O)CC[C@]23C)C1 (some centres not stated)		7.06			108		

Reference: ChEMBL document CHEMBL1126987, “Modulation of GABAA receptor function by benz[e]indenes and phenanthrenes” (J Med Chem, 1993)
